Measurements collected from several papers.
Lines come from different studies, so protocols differ.

Structure (SMILES) | target or system | test | test system | setting | measurement | result
Cc1nc(Nc2ccc(NC(=O)c3ccco3)cc2)cc(-n2cccn2)n1 | HeLa | cell growth or viability, MTS |  |  | CC50 | > 100 µM
NC(=O)c1ncn([C@@H]2O[C@H](CO)[C@@H](O)[C@H]2O)n1 | HeLa | cell growth or viability, MTS |  |  | CC50 | > 250 µM
CC[C@H](C)[C@H](N)C(=O)N[C@@H](CC(N)=O)C(=O)N[C@@H](CC(C)C)C(=O)N[C@@H](CCCCN)C(=O)N[C@@H](C)C(=O)N[C@@H](CC(C)C)C(=O)N[C@@H](C)C(=O)N[C@@H](C)C(=O)N[C@@H](CC(C)C)C(=O)N[C@@H](C)C(=O)N[C@@H](CCCCN)C(=O)N[C@@H](CCCCN)C(=O)N[C@H](C(=O)N[C@@H](CC(C)C)C(N)=O)[C@@H](C)CC |  | haemolysis | human | 100 µM | haemolysis | ≤ 15%
CCCC[C@@H]1NC(=O)[C@H](Cc2ccc(O)cc2)NC(=O)[C@@H]2CCCN2C(=O)[C@H](CC(=O)O)NC(=O)[C@H](C)NC(=O)[C@H](Cc2ccccc2)NC(=O)[C@@H]2CSCCC(=O)N3CN(CN(C3)C(=O)CCSC[C@@H](C(=O)N[C@@H](CNC(=O)CCOCCOCCOCCOCCOCCn3cc(CCC(=O)N[C@H]4CSCCC(=O)N5CN6CN(C5)C(=O)CCSC[C@H](NC(=O)[C@@H](CC(=O)O)NC(=O)[C@H](Cc5cccc7ccccc57)NC(=O)[C@@H]5CCCN5C4=O)C(=O)N[C@@H](CCSC)C(=O)N[C@@H](CCCCNC(=N)N)C(=O)N[C@@H](CC(=O)O)C(=O)N[C@@H](Cc4c[nH]c5ccccc45)C(=O)N[C@@H](CO)C(=O)N[C@@H]([C@@H](C)O)C(=O)N4CCC[C@H]4C(=O)N4C[C@H](O)C[C@H]4C(=O)N[C@@H](Cc4c[nH]c5ccccc45)C(=O)N[C@H](C(N)=O)CSCCC6=O)nn3)C(N)=O)NC1=O)C(=O)CCSC[C@H](NC(C)=O)C(=O)N[C@@H](CC(C)(C)C)C(=O)N1CCC[C@H]1C(=O)N[C@@H](CCC(=O)O)C(=O)N[C@H](C)C(=O)N1CCC[C@H]1C(=O)N[C@@H](Cc1ccc(O)cc1)C(=O)N2 |  |  | rat, plasma | intravenous, 2 mg/kg | clearance | 16 mL/min/kg
COc1cc(Br)c(C=NNc2nc(-c3ccc(F)cc3)cs2)cc1OC |  | haemolysis | human | 10 µM, 30 min, pH 7.4 | haemolysis | 3.06%
CCCC[C@@H]1NC(=O)[C@H](Cc2ccc(O)cc2)NC(=O)[C@@H]2CCCN2C(=O)[C@H](CC(=O)O)NC(=O)[C@H](C)NC(=O)[C@H](Cc2ccccc2)NC(=O)[C@@H]2CSCCC(=O)N3CN(CN(C3)C(=O)CCSC[C@H](NC(C)=O)C(=O)N[C@@H](CC(C)(C)C)C(=O)N3CCC[C@H]3C(=O)N[C@@H](CCC(=O)O)C(=O)N[C@H](CCCCNC(=O)CCc3cn(CCOCCOCCOCCN(CCOCCOCCOCCC(=O)N[C@H]4CSCCC(=O)N5CN6CN(C5)C(=O)CCSC[C@H](NC(=O)[C@@H](CC(=O)O)NC(=O)[C@H](Cc5cccc7ccccc57)NC(=O)[C@@H]5CCCN5C4=O)C(=O)N[C@@H](CCSC)C(=O)N[C@@H](CCCCNC(=N)N)C(=O)N[C@@H](CC(=O)O)C(=O)N[C@@H](Cc4c[nH]c5ccccc45)C(=O)N[C@@H](CO)C(=O)N[C@@H]([C@@H](C)O)C(=O)N4CCC[C@H]4C(=O)N4C[C@H](O)C[C@H]4C(=O)N[C@@H](Cc4c[nH]c5ccccc45)C(=O)N[C@H](C(N)=O)CSCCC6=O)CCOCCOCCOCCn4cc(CCC(=O)NCCCC[C@H]5NC(=O)[C@H](CCC(=O)O)NC(=O)[C@@H]6CCCN6C(=O)[C@H](CC(C)(C)C)NC(=O)[C@@H](NC(C)=O)CSCCC(=O)N6CN7CN(C6)C(=O)CCSC[C@H](NC(=O)[C@H](Cc6ccc(O)cc6)NC(=O)[C@@H]6CCCN6C5=O)C(=O)N[C@@H](Cc5ccccc5)C(=O)N[C@@H](C)C(=O)N[C@@H](CC(=O)O)C(=O)N5CCC[C@H]5C(=O)N[C@@H](Cc5ccc(O)cc5)C(=O)N[C@@H](CCCC)C(=O)N[C@H](C(N)=O)CSCCC7=O)nn4)nn3)C(=O)N3CCC[C@H]3C(=O)N[C@@H](Cc3ccc(O)cc3)C(=O)N2)C(=O)CCSC[C@@H](C(N)=O)NC1=O |  |  | rat, plasma | intravenous, 2 mg/kg | clearance | 13 mL/min/kg
[2H]C([2H])([2H])n1cc2cc(Nc3nc(=O)n(Cc4ncn(C)n4)c(=O)n3Cc3cc(F)c(F)cc3F)c(Cl)cc2n1 |  |  | male Sprague-Dawley rat, plasma | intravenous, 5 mg/kg | clearance | 1.03 mL/min/kg
CC(C)(C)NC(=O)N[C@H](C(=O)N1C[C@H]2[C@@H]([C@H]1C(=O)NC(CC1CCC1)C(=O)C(N)=O)C2(C)C)C(C)(C)C (some centres unmarked) | HCT-8 | cell growth or viability, neutral red |  | 48 h | CC50 | > 100 µM
Nc1ncnc2c1ncn2C[C@H](O)CO | HeLa | cell growth or viability, MTS |  |  | CC50 | > 250 µM
CN[C@H](CC(C)C)C(=O)N[C@H]1C(=O)N[C@@H](CC(N)=O)C(=O)N[C@H]2C(=O)N[C@H]3C(=O)N[C@H](C(=O)N[C@H](C(=O)O)c4cc(O)cc(O)c4-c4cc3ccc4O)[C@H](O)c3ccc(c(Cl)c3)Oc3cc2cc(c3O[C@@H]2O[C@H](CO)[C@@H](O)[C@H](O)[C@H]2O[C@H]2C[C@](C)(N)[C@H](O)[C@H](C)O2)Oc2ccc(cc2Cl)[C@H]1O |  | haemolysis | human | 200 µM, 1 h, pH 7.2 | haemolysis | ≤ 1%
CCCCCCCCCCOc1cc2c(O)c(C(=O)OCC)cnc2cc1OCC | HeLa | cell growth or viability |  | 72 h | IC50 | > 100 µM
